Measured values as given in ChEMBL document CHEMBL4033712, “Synthesis and biological evaluation of new C-12(α/β)-(N-) sulfamoyl-phenylamino-14-deoxy-andrographolide derivatives as potent anti-cancer agents” (Bioorg Med Chem Lett, 2017).

How the values were obtained:
Assay type in all cases: functional
[1] = tested on: SR; assay: Growth inhibition of human SR cells incubated for 48 hrs by sulforhodamine B assay
How it was run: (§1)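 NCI 60 human tumour cell line panel, five-dose study at 0.01, 0.1, 1, 10 and 100 µM, 48 h incubation. Sulforhodamine B protein-binding dye end point. GI50 (50% decrease in net cell growth), TGI (total growth inhibition) and LC50 (net 50% loss of initial cells) read from log concentration versus % growth inhibition curves.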

[2] = tested on: A549; assay: Growth inhibition of human A549/ATCC cells incubated for 48 hrs by sulforhodamine B assay; conditions: A549, 48 h
How it was run: (§2)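 NCI-60 five-dose screen at 0.01, 0.1, 1, 10 and 100 µM, 48 h incubation, sulforhodamine B end point. GI50 (50% decrease in net growth), TGI (total growth inhibition) and LC50 (net 50% loss of initial cells) taken from log concentration versus % growth inhibition curves.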

[3] = tested on: HOP-92; assay: Growth inhibition of human HOP92 cells incubated for 48 hrs by sulforhodamine B assay; conditions: HOP-92, 48 h; how it was run: as §2
[4] = tested on: NCI-H226; assay: Growth inhibition of human NCI-H226 cells incubated for 48 hrs by sulforhodamine B assay; conditions: NCI-H226, 48 h; how it was run: as §2
[5] = tested on: COLO 205; assay: Growth inhibition of human COLO205 cells incubated for 48 hrs by sulforhodamine B assay; conditions: COLO 205, 48 h; how it was run: as §2
[6] = tested on: HCC 2998; assay: Growth inhibition of human HCC2998 cells incubated for 48 hrs by sulforhodamine B assay; conditions: HCC 2998, 48 h; how it was run: as §2
[7] = tested on: SW-620; assay: Growth inhibition of human SW620 cells incubated for 48 hrs by sulforhodamine B assay; conditions: SW-620, 48 h; how it was run: as §1
[8] = tested on: SF-268; assay: Growth inhibition of human SF268 cells incubated for 48 hrs by sulforhodamine B assay; conditions: SF-268, 48 h; how it was run: as §1
[9] = tested on: SNB-19; assay: Growth inhibition of human SNB19 cells incubated for 48 hrs by sulforhodamine B assay; conditions: SNB-19, 48 h; how it was run: as §1
[10] = tested on: SNB-75; assay: Growth inhibition of human SNB75 cells incubated for 48 hrs by sulforhodamine B assay; conditions: SNB-75, 48 h; how it was run: as §1
[11] = tested on: M14; assay: Growth inhibition of human M14 cells incubated for 48 hrs by sulforhodamine B assay; conditions: M14, 48 h; how it was run: as §2
[12] = tested on: MDA-MB-435; assay: Growth inhibition of human MDA-MB-435 cells incubated for 48 hrs by sulforhodamine B assay; conditions: MDA-MB-435, 48 h; how it was run: as §2
[13] = tested on: SK-MEL-2; assay: Growth inhibition of human SK-MEL-2 cells incubated for 48 hrs by sulforhodamine B assay; conditions: SK-MEL-2, 48 h; how it was run: as §1
[14] = tested on: SK-MEL-5; assay: Growth inhibition of human SK-MEL-5 cells incubated for 48 hrs by sulforhodamine B assay; conditions: SK-MEL-5, 48 h; how it was run: as §1
[15] = tested on: UACC-62; assay: Growth inhibition of human UACC62 cells incubated for 48 hrs by sulforhodamine B assay; conditions: UACC-62, 48 h; how it was run: as §1
[16] = tested on: OVCAR-5; assay: Growth inhibition of human OVCAR5 cells incubated for 48 hrs by sulforhodamine B assay; conditions: OVCAR-5, 48 h; how it was run: as §2
[17] = tested on: NCI/ADR-RES; assay: Growth inhibition of human NCI/ADR-RES cells incubated for 48 hrs by sulforhodamine B assay; how it was run: as §2
[18] = tested on: SK-OV-3; assay: Growth inhibition of human SKOV3 cells incubated for 48 hrs by sulforhodamine B assay; conditions: SK-OV-3, 48 h; how it was run: as §1
[19] = tested on: RXF 393; assay: Growth inhibition of human RXF393 cells incubated for 48 hrs by sulforhodamine B assay; conditions: RXF 393, 48 h; how it was run: as §1
[20] = tested on: TK-10; assay: Growth inhibition of human TK10 cells incubated for 48 hrs by sulforhodamine B assay; conditions: TK-10, 48 h; how it was run: as §1
[21] = tested on: PC-3; assay: Growth inhibition of human PC3 cells incubated for 48 hrs by sulforhodamine B assay; conditions: PC-3, 48 h; how it was run: as §2
[22] = tested on: MCF7; assay: Growth inhibition of human MCF7 cells incubated for 48 hrs by sulforhodamine B assay; conditions: MCF7, 48 h; how it was run: as §2
[23] = tested on: MDA-MB-231; assay: Growth inhibition of human MDA-MB-231 cells incubated for 48 hrs by sulforhodamine B assay; conditions: MDA-MB-231, 48 h; how it was run: as §2
[24] = tested on: T47D; assay: Growth inhibition of human T47D cells incubated for 48 hrs by sulforhodamine B assay; how it was run: as §1
[25] = tested on: MDA-MB-468; assay: Growth inhibition of human MDA-MB-468 cells incubated for 48 hrs by sulforhodamine B assay; conditions: MDA-MB-468, 48 h; how it was run: as §2
[26] = tested on: HOP-92; assay: Anticancer activity against human HOP92 cells assessed as cell growth at 10 uM after 48 hrs by sulforhodamine B assay relative to control; conditions: HOP-92, 48 h, read-out: Activity
How it was run: (§3)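 Single-dose NCI-60 panel screen: compound added at 10 µM and the culture incubated 48 h. The end point was read by protein staining with sulforhodamine B. The value is percent growth of treated cells relative to untreated control cells, reported as a mean graph across the panel.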

[27] = tested on: SNB-19; assay: Anticancer activity against human SNB19 cells assessed as cell growth at 10 uM after 48 hrs by sulforhodamine B assay relative to control; conditions: SNB-19, 48 h, read-out: Activity; how it was run: as §3
[28] = read-out: LC50 (the source's name)

C=C1CC[C@@H]2[C@](C)(COC(C)=O)[C@H](OC(C)=O)CC[C@@]2(C)[C@H]1CC(Nc1ccc(S(=O)(=O)Nc2ccc(Cl)nn2)cc1)C1=CCOC1=O (stereo not given in full)
GI50 [1]: 1.35 µM | TGI [1]: 8.1 µM | CC50 [1, 28]: > 100 µM | GI50 [2]: 2.96 µM | TGI [2]: 10.7 µM | CC50 [2, 28]: 40.9 µM | GI50 [3]: 2.7 µM | TGI [3]: 7.89 µM | CC50 [3, 28]: 27.5 µM | GI50 [4]: 1.67 µM | TGI [4]: 3.3 µM | GI50 [5]: 1.46 µM | TGI [5]: 3.16 µM | CC50 [5, 28]: 6.86 µM | GI50 [6]: 1.84 µM | TGI [6]: 3.86 µM | CC50 [6, 28]: 8.08 µM | GI50 [7]: 1.07 µM | TGI [7]: 2.8 µM | CC50 [7, 28]: 7.34 µM | GI50 [8]: 1.8 µM | TGI [8]: 3.67 µM | CC50 [8, 28]: 7.51 µM | GI50 [9]: 1.91 µM | TGI [9]: 3.91 µM | CC50 [9, 28]: 8 µM | GI50 [10]: 1.44 µM | TGI [10]: 5.9 µM | CC50 [10, 28]: 24.3 µM | GI50 [11]: 1.45 µM | TGI [11]: 3.41 µM | CC50 [11, 28]: 8.04 µM | GI50 [12]: 1.4 µM | TGI [12]: 3.17 µM | CC50 [12, 28]: 7.16 µM | GI50 [13]: 1.77 µM | TGI [13]: 3.99 µM | CC50 [13, 28]: 8.97 µM | GI50 [14]: 1.6 µM | TGI [14]: 3.13 µM | CC50 [14, 28]: 6.13 µM | GI50 [15]: 1.49 µM | TGI [15]: 3.86 µM | CC50 [15, 28]: 10 µM | GI50 [16]: 2.01 µM | LC50 (concentration causing net 50% loss of initial cells) [16]: 8.63 µM | TGI [16]: 4.16 µM | GI50 [17]: 1.87 µM | LC50 (concentration giving net 50% loss of initial cells) [17]: > 100 µM | TGI [17]: 6.2 µM | GI50 [18]: 4.05 µM | TGI [18]: 12.3 µM | CC50 [18, 28]: 35 µM | GI50 [19]: 1.77 µM | TGI [19]: 3.29 µM | CC50 [19, 28]: 6.14 µM | GI50 [20]: 2.13 µM | TGI [20]: 4.19 µM | CC50 [20, 28]: 8.25 µM | GI50 [21]: 2.24 µM | TGI [21]: 5.25 µM | CC50 [21, 28]: 15.8 µM | GI50 [22]: 0.78 µM | TGI [22]: 2.9 µM | GI50 [23]: 1.9 µM | LC50 (concentration giving net 50% loss of initial cells) [23]: 8.27 µM | TGI [23]: 3.96 µM | GI50 [24]: 1.51 µM | TGI [24]: 4.25 µM | CC50 [24, 28]: > 100 µM | GI50 [25]: 1.32 µM | TGI [25]: 3.37 µM | CC50 [25, 28]: 8.62 µM | growth at 10 µM [26]: 69.8% | growth at 10 µM [27]: 76%
